In ChEMBL document CHEMBL1125462, “Substituent variation in azabicyclic triazole- and tetrazole-based muscarinic receptor ligands” (J Med Chem, 1992):

Experiments:
[1] = biological target: Muscarinic acetylcholine receptor; test: In vitro displacement of [3H]quinuclidinyl benzilate (QNB) from rat cerebral cortex muscarinic receptor.; type: tissue-based
[2] = biological target: Muscarinic acetylcholine receptor; test: In vitro ability to displace [3H]oxotremorine-M (OXO-M) from rat cerebral cortex muscarinic receptor.; type: tissue-based
[3] = biological target: Muscarinic acetylcholine receptor; test: In vitro ability to displace [3H]oxotremorine-M (OXO-M) from rat cerebral cortex muscarinic acetylcholine receptor; type: tissue-based
How it was run: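 Hooded Lister rat cerebral cortex homogenised in ice-cold 50 mM Tris pH 7.7 (at 25 °C), washed by repeated 25000g spins, stored at -20 °C. Incubation buffer with 2 mM MgCl2; 37 °C, 30 min; filtered on GF/B filters presoaked in 0.05% polyethylenamine; scintillation counting. Seven concentrations; geometric mean of at least two separate experiments; IC50 (nM).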

[4] = biological target: Muscarinic acetylcholine receptor; test: In vitro ability to displace [3H]quinuclidinyl benzilate (QNB) from rat cerebral cortex muscarinic acetylcholine receptor; type: tissue-based
How it was run: (§1)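 Washed Hooded Lister rat cerebral cortex membranes (50 mM Tris pH 7.7), diluted from stored stock, incubated with test compound and 0.27 nM [3H]QNB at 37 °C for 30 min. GF/B filtration, ice-cold buffer washes, scintillation counting. Nonspecific binding typically 25% of total. Seven concentrations; geometric mean of separate experiments; IC50 (nM).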

[5] = biological target: Muscarinic acetylcholine receptor (Rattus norvegicus) (UniProt P08482+P08483+P08485+P08911+P10980); test: Ratio of Compound (IC50(nM) of QNB/ IC50(nM) of OXO-M); type: protein assay
[6] = biological target: Muscarinic acetylcholine receptor; test: In vitro ability to displace [3H]oxotremorine-M (OXO-M) from rat cerebral cortex Muscarinic acetylcholine receptor; type: tissue-based
[7] = biological target: Muscarinic acetylcholine receptor; test: In vitro ability to displace [3H]quinuclidinyl benzilate (QNB) from rat cerebral cortex Muscarinic acetylcholine receptor; type: tissue-based
[8] = biological target: Muscarinic acetylcholine receptor; test: In vitro ability to displace [3H]quinuclidinyl benzilate (QNB) from rat cerebral cortexMuscarinic acetylcholine receptor; type: tissue-based, Cerebral cortex; how it was run: as §1

Cn1ncc(C23CCCN(CC2)C3)n1 (stereo unspecified)
IC50 [1]: 3.1 µM
IC50 [2]: 14 nM

Clc1nnn([C@H]2CN3CC[C@H]2C3)n1
IC50 [3]: 7.6 nM
IC50 [4]: 630 nM
Ratio [5]: 83

Nc1nnn(C23CCCN(CC2)C3)n1 (stereo unspecified)
IC50 [1]: 2.67 µM
IC50 [2]: 5.9 nM

c1ncn(C23CCCN(CC2)C3)n1 (stereo unspecified)
IC50 [1]: 3.6 µM
IC50 [2]: 12 nM

Cc1nnn(C23CCCN(CC2)C3)n1 (stereo unspecified)
IC50 [1]: 1.925 µM
IC50 [2]: 14 nM

Nc1nnn([C@H]2CN3CC[C@H]2C3)n1
IC50 [1]: 4.36 µM
IC50 [2]: 2.6 nM

Cn1nnc([C@@H]2CN3CC[C@H]2C3)n1
IC50 [1]: 30.6 µM
IC50 [2]: 325 nM

Cn1ncc([C@@H]2CN3CC[C@H]2C3)n1
IC50 [1]: 13.5 µM
IC50 [2]: 16 nM

Brc1nnn(C23CCCN(CC2)C3)n1 (stereo unspecified)
IC50 [6]: 5.5 nM
IC50 [7]: 279 nM

Ic1nnn([C@H]2CN3CC[C@H]2C3)n1
IC50 [3]: 48 nM
IC50 [4]: 372 nM
Ratio [5]: 8

Clc1nnn(C23CCCN(CC2)C3)n1 (stereo unspecified)
IC50 [3]: 3.5 nM
IC50 [4]: 332 nM
Ratio [5]: 95

Nc1ncn([C@H]2CN3CC[C@H]2C3)n1
IC50 [1]: 3.6 µM
IC50 [2]: 18 nM

Clc1ncn([C@H]2CN3CC[C@H]2C3)n1
IC50 [8]: 1290 nM
IC50 [6]: 14 nM

Cc1ncn(C23CCCN(CC2)C3)n1 (stereo unspecified)
IC50 [1]: 2.1 µM
IC50 [2]: 12 nM

O=[N+]([O-])c1ncn([C@H]2CN3CC[C@H]2C3)n1
IC50 [1]: 35.6 µM
IC50 [2]: 4100 nM

Cn1ncc([C@H]2CN3CC[C@H]2C3)n1
IC50 [1]: 2.8 µM
IC50 [2]: 5.4 nM

Cc1ncn([C@H]2CN3CC[C@H]2C3)n1
IC50 [1]: 4.3 µM
IC50 [2]: 17 nM

Cn1nnc(C23CCN(CC2)C3)n1
IC50 [1]: 46.7 µM
IC50 [2]: 250 nM

c1nnn(C23CCCN(CC2)C3)n1 (stereo unspecified)
IC50 [1]: 7.2 µM
IC50 [2]: 19 nM

Nc1nnn(C2CN3CCC2CC3)n1 (stereo unspecified)
IC50 [1]: 4.4 µM
IC50 [2]: 38 nM

Cn1nnc([C@H]2CN3CC[C@H]2C3)n1
IC50 [1]: 2.9 µM
IC50 [2]: 11 nM

O=C1CCCN1CC#CCN1CCCC1
Ratio [5]: 190

Cc1ncn(C23CCN(CC2)C3)n1
IC50 [1]: 14.9 µM
IC50 [2]: 86 nM

Ic1nnn(C2CN3CCC2CC3)n1 (stereo unspecified)
IC50 [3]: 43 nM
IC50 [4]: 216 nM
Ratio [5]: 5

c1nnn([C@H]2CN3CC[C@H]2C3)n1
IC50 [1]: 14.3 µM
IC50 [2]: 30 nM

Cn1nnc(C23CCCN(CC2)C3)n1 (stereo unspecified)
IC50 [1]: 5.7 µM
IC50 [2]: 100 nM

c1ncn(C23CCN(CC2)C3)n1
IC50 [1]: 39.9 µM
IC50 [2]: 79 nM

Cc1nnn(C2CN3CCC2CC3)n1 (stereo unspecified)
IC50 [2]: 31 nM

Brc1ncn([C@H]2CN3CC[C@H]2C3)n1
IC50 [6]: 31 nM
IC50 [7]: 3040 nM

Nc1ncn(C23CCCN(CC2)C3)n1 (stereo unspecified)
IC50 [1]: 3.9 µM
IC50 [2]: 13 nM

Cn1ncc(C23CCN(CC2)C3)n1
IC50 [1]: 14.4 µM
IC50 [2]: 35 nM

c1ncn([C@H]2CN3CC[C@H]2C3)n1
IC50 [1]: 38.2 µM
IC50 [2]: 79 nM

Clc1nnn(C2CN3CCC2CC3)n1 (stereo unspecified)
IC50 [3]: 27 nM
IC50 [4]: 578 nM
Ratio [5]: 21

Brc1nnn(C2CN3CCC2CC3)n1 (stereo unspecified)
IC50 [3]: 20 nM
IC50 [4]: 488 nM
Ratio [5]: 25

Cc1nnn([C@H]2CN3CC[C@H]2C3)n1
IC50 [1]: 1.9 µM
IC50 [2]: 4.2 nM

Brc1nnn([C@H]2CN3CC[C@H]2C3)n1
IC50 [3]: 7.4 nM
IC50 [4]: 822 nM
Ratio [5]: 111

OC(c1ccccc1)(c1ccccc1)c1nnn(C2CN3CCC2CC3)n1 (stereo unspecified)
IC50 [1]: 0.0028 µM
IC50 [2]: 3.6 nM

N#Cc1nnn(C2CN3CCC2CC3)n1 (stereo unspecified)
IC50 [1]: 5.2 µM
IC50 [2]: 1400 nM
